Source: the EternaBench riboswitch data

Test system: MS2 coat protein
Assay: apparent Kd, MS2 coat protein; higher = weaker binding; RNA-MaP array; FMN 200 µM where present
Outline: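 The apparent Kd is reported as the median of filtered per-cluster binding-curve fits. To get these curves, designs transcribed by stalled E. coli RNA polymerase on Illumina sequencing-chip clusters were titrated with SNAP-549-labelled MS2 coat protein from 0.7 or 1.5 nM, doubling to 3 µM. Titrations were run without and then with constant ligand in 100 mM Tris-HCl pH 7.5, 80 mM KCl, 4 mM MgCl2, BSA, DTT, yeast tRNA and Tween-20, and green signal was normalised to red-channel RNA signal and control-cluster median Fmax.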

[1] = designed as: OFF switch for flavin mononucleotide, no ligand
[2] = ligand present: flavin mononucleotide, designed as: OFF switch for flavin mononucleotide
[3] = designed as: ON switch for flavin mononucleotide, no ligand
[4] = ligand present: flavin mononucleotide, designed as: ON switch for flavin mononucleotide

Sequence	apparent Kd [1]	apparent Kd [2]	apparent Kd [3]	apparent Kd [4]
AUGCUUCACACAGGAUAUACAUGAGGAUCACCCAUGUGUCCAAAGUAGCCGACACGAGCUACGCGGUAGAAGGGUGUGAAGCAU	18.6 nM	52.2 nM	–	–
AUGGGUGUACCUUCACAUGAGGAUCACCCAUGUACGGGUGCGCAGGAUAUCCCAAAAGUCAGUAAGGAGAAGGGCGUAUGCCUG	312 nM	306 nM	–	–
AUGGUCAUGUUAGGAUAUGACGCGCUGUACGCAUCAGAAGGAACAUGAGGAUCACCCAUGUAUAGAGUAUUAUCGCUUACUCUC	52.7 nM	85.3 nM	–	–
AUGGUUGUCGUAGGAUAUGUAGGAUAUUCCUACAUGAGGAUCACCCAUGUUCGCAUGGAAGAAGGACGGAAGGACGAUGACCAA	–	–	249 nM	118 nM
AUGUGGUGCGUAGGAUAUCAUUGAGGGUAACCCUGAGAAGGACGUGAGGACAUGAGGAUCACCCAUGUGGAUCACCCAUGUCAU	150 nM	301 nM	–	–
AUGUUACAUGAGGAUCACCCAUGUGAGGAUAUGUGUAUCCCUAAAAAAGUGUGGGACCAUAGAAGGCACUUGGA	62.9 nM	98.1 nM	–	–
AUUAAACAUGAGGAUCACCCAUGUCAACAAAGUCGAGGAUAUGGGCAUAUUAUCUUAUUACCAGAAGGCGAAUAAU	–	–	390 nM	44 nM
AUUACAAUUGUAUACAUGAGGAUCACCCAUGUUAUAAGUCAUGAGGAUAUGGUAUUGUAGUUAUUCCAGAAGGCAUAUAGCUAA	–	–	14.3 nM	9.2 nM
AUUAUGUUAGGAUAUGCUUAUGGUGGAUAAUCAGAUAUGAUGCAGAAGGGACAUGAGGAUCACCCAUGUACUGU	20.8 nM	23.6 nM	–	–
AUUAUUAUAUUAUACAUGAGGAUCACCCAUGUUAUAAGUCAUGAGGAUAUGGUAUUGUAGUUUUUCCAGAAGGCAUUUAACUUA	–	–	10.3 nM	6.04 nM
AUUCAGCGGAACUUGACAUCCCUACAUGAGGAUCACCCAUGUCAGGAUAUAUGCUCUCGAGCUGCAUAGAAGGGACAUAGUGGG	48.2 nM	67 nM	–	–
AUUGAUGUUGAGGAUAUGCUUUUAUUUAUAAUAGCAGAAGGCGAUACAUGAGGAUCACCCAUGUUCAUGGUUUU	24.9 nM	33.6 nM	–	–
AUUGGUUAAGGAUAUCCCUUAGCAGACAUGAGGAUCACCCAUGUCGUCAUGAGGCCAGGCGGAGAAGGUGACUAAU	55.4 nM	35.8 nM	–	–
AUUGUUAAGGUAGGAUAUAGUAAAAUGAUUUAAUUAGAAGGAUCUCACAUGAGGAUCACCCAUGUAAUAGGAUUACCCAUGUAU	32.8 nM	23.6 nM	–	–
AUUGUUUUCAUAGGAUAUUGACAUUUAUUUAUUCAAGAAGGAUGAUUACAUGAGGAUCACCCAUGUUAUUAUGGAUUAACUAGU	23.7 nM	43.2 nM	–	–
AUUUAAAUGUCAGGAUAUGGUAGUUUAUACUUAUUAGAAGGGAUAAUUAUACUCAAGUACAUGAGGAUCACCCAUGUUAAAUCA	–	–	21.9 nM	21.5 nM
AUUUAAUUUAGCGAGAUCACAUGAGGAUCACCCAUGUAUAUAUAGGAUAUCAGCUCGAAUAGAGCUGAGAAGGAUAUAUACCGC	90.3 nM	157 nM	–	–
AUUUAGUGAGGAUAUGUGGCUUCGAUCGUGAGAUCGAGGCUACAGAAGGCACAUGAGGAUCACCCAUGUUCCUU	13.2 nM	55.9 nM	–	–
AUUUAUCUAGGAUAUACAUGAGGAUCACCCAUGUUGAAGCGUAGGUACCUUUCCGAAUGUAGAAGGAGAGCACC	19.9 nM	22.2 nM	–	–
AUUUGAAUCGUAGGAUAUCGCUUAAAUUUAACACGAGAAGGACGAACAUGAGGAUCACCCAUGUAUCAUGGUGUAGAUAAUUUG	82.5 nM	353 nM	–	–
AUUUGAAUCGUAGGAUAUCGCUUAAAUUUACCACGAGAAGGACGAACAUGAGGAUCACCCAUGUAUCAUGGUGUAGAUAAUUUG	68.2 nM	249 nM	–	–
AUUUGACACGUAGGAUAUCGCUCAAAUUUAACACGAGAAGGACGAACAUGAGGAUCACCCAUGUAACAUGGAGUAGUUUAUUUG	76.6 nM	111 nM	–	–
AUUUUAUAAUAGAAGGUAGACUUCAUGAGGAUCACCCAUGUGUUGGUACUAAGGAUAUGUAAUAACAUGAGGAUCACCCAUGUC	–	–	53.3 nM	51.7 nM
AUUUUGUGAGGAUAUUAGUUUUAUGAUUGGAGGAGUUUGGCUGAGAAGGCACAUGAGGAUCACCCAUGUAAAUC	35.3 nM	41.1 nM	–	–
AUUUUUUAUGUAGGAUAUGCUUGUGGUAAGAUAGCAGAAGGACAUGAGGAUCACCCAUGUUAAUGAUAGAGAUUUUAUGUUGGU	38.8 nM	58.8 nM	–	–
AUUUUUUGUCAUGUACAUGAUGAACAUGAGGAUCACCCAUGUAGAAGGAAUUUUUUUAAGUUUAGUUAGGAUAUACAUAUAUUU	16.6 nM	10.8 nM	–	–
CAAAACUGAGGAUAUACAUGAGGAUCACCCAUGUCCAAGGUCCUGGGCGGAUGCUGCUGUAGAAGGCGGAAAGA	22.4 nM	32.4 nM	–	–
CAAAAGUAUAACAAUUUCAAGGCACAGGAUAUGAGUGUGCACAUGAGGAUCACCCAUGUUAUAACUUAGAAGGGUGACCAUUGC	–	–	427 nM	368 nM

Sequence	apparent Kd [1]	apparent Kd [2]	apparent Kd [3]	apparent Kd [4]
CAAAGCAGUAAGGAUAUAUGGUAGCCAGUUACCGUAGAAGGUAUAACAUGAGGAUCACCCAUGUCCAUAUGAUU	56.8 nM	57.7 nM	–	–
CAAAGUUGGUAAGGAUAUCCCACAUUAUUCUGACCCGUGCAAGCUACAUGAGGAUCACCCAUGUGGGAGAAGGUGCGUUAAAGC	372 nM	219 nM	–	–
CAAGGGCAUGAGAAGGCAUAAUUUAUAUUACCACAUGUUUACAUGAGGAUCACCCAUGUUACCUAUGAGGAUAUCAUGCCUACA	12.7 nM	10.2 nM	–	–
CAAGGUGGAGGAUAUACAUGAGGAUCACCCAUGUAAGGACAAUAAAUAAGAUGAAGAAGUAGAAGGCCACUCAA	41.4 nM	46.3 nM	–	–
CAAGUACCAGAGGAUAUGGCGGUGCACUCCGUGCCAGAAGGUUGGACAUGAGGAUCACCCAUGUGCGAUUAGCU	26 nM	27.1 nM	–	–
CAAUCUGCAGGAUAUACAUGAGGAUCACCCAUGUAAGGACAAUAAAUAAGAAGAAGAAGUAGAAGGGCAGACAA	30.1 nM	31.8 nM	–	–
CAAUUUAGCGAGAAGGAGCGCCCGUAGGUACAUGAGGAUCACCCAUGUCCUUUGUGCUCUACGCGCUAGGAUAUCGAUAAACAG	20.9 nM	116 nM	–	–
CACAAGAAAGUCGAAGGUUGAAGUAGAAGGUCUAUAACAUGACAUGAGGAUCACCCAUGUGCCAAGAAGGAUAUGCUUUAAUCG	7.97 nM	6.53 nM	–	–
CACAUUUUAACAGGAUAUGUAUGGUUGCUUAUUAUUGCAAAUUCAAUUAUUACAGAAGGGUUAUACAUGAGGAUCACCCAUGUG	–	–	26.5 nM	16.8 nM
CACCGACCCUAUGUGUUCUAGACAUGAGGAUCACCCAUGUAUAGAAGGGUCUUCGCGAAACGCAGACAGGAUAUGUACAGGAGU	6.58 nM	9.89 nM	–	–
CACCGUUACACAGGAUAUCUUACAUGAGGAUCACCCAUGUAAUAAAUGAGAAUUUCGAAUGUAUUAGAGAAGGGUGGAAUCGGC	37.7 nM	90.2 nM	–	–
CACGAUGAUGUAGGAUAUAUGCUGGAAUACAGCAUAGAAGGACAUGAGGAUCACCCAUGUUAAGUGCCUCCAAAUAACAUCGUG	15.7 nM	21.7 nM	–	–
CACGGAAACGUGAAACGUAGCAUACGAGAAGGCUGAUCCACGACAUGAGGAUCACCCAUGUAGUUAGAGGAUAUUGGAUGCUAC	–	–	57.7 nM	12.2 nM
CACGGAUAGUAGAAGGGUGACAUGAGGAUCACCCAUGUACUUAUUUAUUUAUUACUAUUUGAUACACAGGAUAUACUAUCCGUG	–	–	956 nM	279 nM
CACGUCUGAGGAUAUCGUUUUUUGUACAUGAGGAUCACCCAUGUCCAAUUUUGUAUAUUACGAGAAGGCAGUGGAA	12.9 nM	19.7 nM	–	–
CACUCAGGCACAUGAGGAUCACCCAUGUCCCGGAAGCCGAGACAGGAUAUGUGCCUCGAAUGUGCACAGAAGGGUCUACUAUAU	–	–	226 nM	180 nM
CACUCGUGUCUAGGAUAUGAGUGACAAGCACGAGAUUUUCUCGACGCUAGCUCAGAAGGAGACAUGAGGAUCACCCAUGUAAGG	85.3 nM	16.6 nM	–	–
CACUGCAAUGUAGGAUAUCGACUGGAAUACAGUCGAGAAGGACAUGAGGAUCACCCAUGUACUAUGAGUGAAUAAUAAGCAGUG	88.9 nM	834 nM	–	–
CACUUAGGCACAUGAGGAUCACCCAUGUCCCGGGAGCCGAGACAGGAUAUGUGCCUCGAAUGUGCACAGAAGGGUCUACUAUGU	–	–	165 nM	229 nM
CAGAAGUCAGGAUAUCCAUGGCGGCACUUGCGUGGUGGCGUGGAGAAGGGACAUGAGGAUCACCCAUGUAAAGA	59.1 nM	48.2 nM	–	–
CAGACACAUCUAGGAUAUGGUGAUGCUCAAAACACAUGAGGAUCACCCAUGUAGCCUGUGUAUAAUCAGAAGGAGAACCGUGUA	–	–	84.6 nM	500 nM
CAGACCGGCGCAGGAUAUGUCGACAUGAGGAUCACCCAUGUAAGCCUCGUCUGGUCCGGUGUGUGACAGAAGGGUGUCGGCCAA	13.1 nM	38.1 nM	–	–
CAGCACUGUCGAGAGGAUAUGCGGUGAUGGACAUGAGGAUCACCCAUGUUAGCGACAGCAUCACGGCAGAAGGCUCUACUGCUGC	–	–	13.2 nM	12.2 nM
CAGCACUGUCGAGAGGAUAUGCGGUGAUGGACAUGAGGAUCACCCAUGUUAGCGACAGCAUCACGGCAGAAGGCUCUGCUGCUGC	–	–	59.4 nM	16.9 nM
CAGCAGUGUAAGAAGGCUGCUCCGAUAAGGAGCAGAGGAUAUUACAUGAGGAUCACCCAUGUAUGAACCAAUAGCUGAAAUAAA	9.12 nM	85.3 nM	–	–
CAGCGAUAGCUGAACAAUCUAUCUGAGGAUAUUCAUAAAACAUGAGGAUCACCCAUGUAAAAUUGGGAGAAGGCAGAUAGAUUG	–	–	12.6 nM	4.69 nM
CAGCGAUAGCUGAACAAUCUAUCUGAGGAUAUUCAUGAUAAACAUGAGGAUCACCCAUGUAAUUGGGAGAAGGCAGAUAGAUUG	–	–	441 nM	19.3 nM
